Measured values gathered from unrelated publications.
Each line is one published result; the experiments were not run side by side.
Effect on: enzyme activity
Action: inhibitor
PIK3CD: Phosphatidylinositol 4,5-bisphosphate 3-kinase catalytic subunit delta isoform (PIK3CD, Homo sapiens, UniProt O00329)
KIT: Mast/stem cell growth factor receptor Kit (KIT, Homo sapiens, UniProt P10721)

CN1CCN(c2cc(=O)c3ccc(Nc4ncc5cc(C(=O)N(C)C)n(C6CCCC6)c5n4)cc3o2)CC1  IC50 (PIK3CD; radiometric): > 10000 nM
Cc1n[nH]c2ccc3nc(-c4ccc(C(=O)NCCN(C)C)cc4)c4c(c3c12)CCCCC4  IC50 (KIT): 328 nM
Cc1cccc(N=C2C(=O)Nc3ccccc32)c1  IC50 (PIK3CD; ADP detection): 88.9 nM
Cc1n[nH]c2ccc3nc(-c4ccc(C(=O)NCCN(C)C)cc4F)c4c(c3c12)CCCCC4  IC50 (KIT): 261 nM
CN(C)C(=O)c1cc2cnc(Nc3ccc(-c4ccc5c(=O)cc(N6CCOCC6)oc5c4)cc3)nc2n1C1CCCC1  IC50 (PIK3CD; radiometric): 897 nM
COc1ccccc1N1CCN(C(=O)c2cccc(S(=O)(=O)n3cncn3)c2)CC1  IC50 (Prostaglandin reductase 2 (Homo sapiens, UniProt Q8N8N7); lysate): 176 nM
O=C1Nc2ccccc2/C1=N\c1ccc(Cl)cc1  IC50 (PIK3CD; ADP detection): 765 nM
CN(C)CCNC(=O)c1ccc(-c2nc3ccc4[nH]ncc4c3c3c2CCCC3)c(F)c1  IC50 (KIT): 887 nM
Cc1ccc(CN2C(=O)C(=Nc3c(C(C)C)cccc3C(C)C)c3ccccc32)cc1  IC50 (PIK3CD; ADP detection): 233 nM
CN(C)C(=O)c1cc2cnc(Nc3cccc4c(=O)cc(N5CCOCC5)oc34)nc2n1C1CCCC1  IC50 (PIK3CD; radiometric): > 10000 nM
O=C1Nc2ccc(I)cc2/C1=C/c1cc(Br)c(O)c(Br)c1  IC50 (Casein kinase II subunit alpha (CSNK2A1, Homo sapiens, UniProt P68400)): 319 nM
COc1c(Cl)cccc1Nc1c(-c2ccncc2OC[C@@H]2COCCO2)[nH]c2c1C(=O)NCC2  IC50 (Receptor tyrosine-protein kinase erbB-4 (ERBB4, Homo sapiens, UniProt Q15303); TR-FRET): 13.9 nM
O=C1Nc2ccccc2C1=Nc1cccc(Cl)c1  IC50 (PIK3CD; ADP detection): 83.7 nM
CN(C)C(=O)c1cc2cnc(Nc3cncc(-c4ccc5c(=O)cc(N6CCOCC6)oc5c4)c3)nc2n1C1CCCC1  IC50 (PIK3CD; radiometric): 137 nM
Cc1n[nH]c2ccc3nc(-c4ccc(C(=O)NCCN(C)C)cc4F)c4c(c3c12)CCCC4  IC50 (KIT): 512 nM
Cc1cccc(N=C2C(=O)N(Cc3ccccc3)c3ccccc32)c1  IC50 (PIK3CD; ADP detection): 21.9 nM
CN(C)C(=O)c1cc2cnc(Nc3cc(C(F)(F)F)c(-c4cccc5c(=O)cc(N6CCOCC6)oc45)cn3)nc2n1C1CCCC1  IC50 (PIK3CD; radiometric): 95 nM
O=C1C(=Nc2ccc(Cl)cc2Br)c2ccccc2N1Cc1ccc([N+](=O)[O-])cc1  IC50 (PIK3CD; ADP detection): 50.9 nM
COc1ccc(-c2cc(=O)c3ccc(Nc4ncc5cc(C(=O)N(C)C)n(C6CCCC6)c5n4)cc3o2)cc1  IC50 (PIK3CD; radiometric): 9790 nM
CN(C)CCNC(=O)c1ccc(-c2nc3ccc4[nH]ncc4c3c3c2CCCCC3)c(F)c1  IC50 (KIT): 249 nM
